Experimental data reported in PMC12095820 (Scientific Reports, 2025).
pIC50: −log10 of the molar value.

Assays:
[1] = Dissolution in culture medium during antiproliferative assay; format: physicochemical; details: 20 µM
[2] = test system: glioblastoma stem cells (Gli4); assay: Neurospheres formation assay; format: cell-based, human; details: proliferation medium, 0, 1 and 10 µM, 4 days
Method in brief: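 Dissociated Gli4 cells (4000 per well) were plated in proliferation medium in round-bottom ultra-low-attachment wells pre-coated with poly-HEMA; a flat-bottom format was also run. Compound in DMSO was added to final 0, 1 and 10 µM. After 4 days, spheres were dissociated, and cells were mixed 1:1 with trypan blue and counted in a Neubauer chamber.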

[3] = test system: GBM cell lines LN18 and U373; assay: Antiproliferative evaluation in 2D cell culture, summary over both GBM lines; format: cell-based, human; details: data not shown; crystals at 20 µM
Method in brief: (§1)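 LN-18 and U373 cells were grown in phenol-red-free DMEM with 5% FBS and amino acids at 37 °C, 5% CO2. Cells (1 x 10³ per well) adhered 24 h, then were exposed 48 h to 0–140 µM compound, with 0.1% DMSO as vehicle. MTT (2.5 mg/mL in phenol-red-free medium) was applied 1 h at 37 °C. Plates were read at 540 nm after DMSO solubilisation and normalised to vehicle. Statistics: one-way ANOVA with Tukey.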

U373 = assay: Antiproliferative MTT assay, 2D cell culture; format: cell-based; details: Homo sapiens, U373 MG, 48 h, read-out: IC50 U373
Method in brief: as §1

LN-18 = assay: Antiproliferative MTT assay, 2D cell culture; format: cell-based; details: Homo sapiens, LN-18, 48 h, read-out: IC50 LN-18
Method in brief: as §1

MCF-10 A = assay: MTT assay on non-cancerous control cells; format: cell-based; details: Homo sapiens, 48 h, read-out: IC50 MCF-10 A
Method in brief: (§2)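 Non-tumour control cells were used: BJ fibroblasts in DMEM with 5% FBS, and MCF-10A in DMEM/F12 with 5% horse serum, insulin, EGF and hydrocortisone. Cells (1 x 10³ per well) adhered 24 h, then were treated 48 h with 0–140 µM compound in DMSO (0.1% vehicle control). MTT (2.5 mg/mL) was applied 1 h at 37 °C. Formazan was dissolved in DMSO, read at 540 nm and normalised to vehicle.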

BJ = assay: MTT assay on non-cancerous control cells; format: cell-based; details: Homo sapiens, 48 h, read-out: IC50 BJ
Method in brief: as §2

Gli4 cells [4] = assay: 3D anti-migratory assay on aligned nanofibers; format: cell-based, human; details: 10 µM, non-cytotoxic concentration
Gli4 cells [5] = assay: MTT assay, Gli4 in differentiation medium, flat bottom plate; format: cell-based, human; details: flat bottom, 0, 1 and 10 µM, compared to G-15
Method in brief: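 Gli4 cells (4000 per well) were seeded in differentiation medium in flat-bottom wells treated with laminin/lysine. Compound was tested at 0, 1 and 10 µM. Viability was quantified by MTT 5 days after incubation and expressed as % viability. N=5.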

Gli4 cells [6] = assay: 3D antiproliferative assay on non-aligned nanofibers; format: cell-based, human; details: proliferation and differentiation mediums, 0.1, 1 and 10 µM, 4 days
Forced stability test = format: physicochemical; details: for Percentage degradation, Thermal: 50 °C; for Percentage degradation, Thermal / Percentage degradation, Acid / Percentage degradation, Basic / Percentage degradation, Luminous: 24 h; for Percentage degradation, Oxidative: H2O2 3%, 1 h; for Percentage degradation, Acid: HCl 0.1 N; for Percentage degradation, Basic: NaOH 0.1 N; for Percentage degradation, Luminous: Sunlight
Method in brief: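 Compound stock (1 mL) was placed in a 5 mL volumetric flask for each stress. Acid and base arms used 1 mL of 0.1 N HCl or 0.1 N NaOH for 24 h, then were neutralised with the opposite reagent. Oxidative stress used 3.0% H2O2. For heat (50 °C oven, 24 h) and sunlight exposure (24 h), stock was diluted to volume in mobile phase in capped vials. Degradation was assessed chromatographically.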

| Compound | Ability to dissolve into medium culture [1] | Neurospheres formation [2] | IC50 in the cells assayed [3] | pIC50 (U373) | pIC50 (LN-18) | pIC50 (MCF-10 A) | pIC50 (BJ) | Reduction of migration of Gli4 cells on aligned NFS (Gli4 cells [4]) | Cell viability of the NS (Gli4 cells [5]) | Cell proliferation of Gli4 on non-aligned nanofibers (Gli4 cells [6]) | Percentage degradation, Thermal (Forced stability test) | Percentage degradation, Oxidative (Forced stability test) | Percentage degradation, Acid (Forced stability test) | Percentage degradation, Basic (Forced stability test) | Percentage degradation, Luminous (Forced stability test) |
| --- | --- | --- | --- | --- | --- | --- | --- | --- | --- | --- | --- | --- | --- | --- | --- |
| Brc1cc2c(cc1[C@@H]1Nc3ccccc3[C@@H]3C=CC[C@@H]31)OCO2 [G15, reference compound] | formed crystals | inhibit neurospheres formation | not able to reach IC50 values | – | – | – | – | – | – | – | – | – | – | – | – |
| Cc1cc2c(C(C)C)c(O)c(O)c(C=O)c2c(O)c1-c1c(C)cc2c(C(C)C)c(O)c(O)c(C=O)c2c1O [Gossypol, reference compound] | – | – | – | 4.47 | 4.60 | – | – | – | – | – | – | – | – | – | – |
| Cc1ccc(S(=O)(=O)NC(=O)c2ccc3c(c2)[C@@H]2C=CC[C@@H]2[C@H](c2cc4c(cc2Br)OCO4)N3)cc1 [L-06, (3aS,4R,9bR)-4-(6-bromobenzo[d][1,3]dioxol-5-yl)-N-tosyl-3a,4,5,9b-tetrahydro-3 H-cyclopenta[c] quinoline-8-carboxamide] | – | inhibit neurospheres formation | – | 4.17 | 4.17 | 4.47 | 3.99 | ~50% | slightly decreased cell viability | non-antiproliferative activity | 1.36% | 2.95% | 7.2% | 9.8% | 0.15% |
| O=C(NS(=O)(=O)c1ccc(Cl)cc1)c1ccc2c(c1)[C@@H]1C=CC[C@@H]1[C@H](c1cc3c(cc1Br)OCO3)N2 [L-37, (3aS,4R,9bR)-4-(6-bromobenzo[d][1,3]dioxol-5-yl)-N-((4-chlorophenyl)sulfonyl)-3a,4,5,9b-tetrahydro-3 H-cyclopenta[c] quinoline-8-carboxamide] | – | inhibit neurospheres formation | – | 4.40 | 4.39 | 4.62 | 3.96 | – | slightly decreased cell viability | trend to decrease cell proliferation | 0.75% | 0.5% | 0.65% | 13.6% | 3.5% |
